Test results published in ChEMBL document CHEMBL5653605, “Reduced VEGF production, angiogenesis, and vascular regrowth contribute to the antitumor properties of dual mTORC1/mTORC2 inhibitors” (Cancer Res, 2011).
pIC50: −log10 of the molar value. Activity calls are given as the source filed them.

How the values were obtained:
[1] = tested on: Pancreatic islet cell carcinoma; test: Antitumor activity against pancreatic islet cell carcinoma in RIP-Tag2 mouse assessed as reduction in VEGF-A expression at 75 mg/kg, po bid administered via gavage and measured after 1 to 7 days by immunoprecipitation based densitometric analysis relative to control; assay type: functional; set-up: scale not given: the % may be the effect or the level left; details: time 1-7 day
How it was run: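 VEGF in tumor lysates from treated RIP-Tag2 mice (9–10 weeks old at start; 75 mg/kg gavage BID or 20 mg/kg ip QD) measured with mouse angiogenesis antibody arrays, read as pixel density. 3–8 mice/group, SEM; ANOVA with Fisher PLSD.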

[2] = tested on: Pancreatic islet cell carcinoma; test: Antitumor activity against pancreatic islet cell carcinoma in RIP-Tag2 mouse assessed as reduction in cell proliferation at 75 mg/kg, po bid administered via gavage and measured after 7 days by immunohistochemistry analysis; assay type: functional, organism-based; details: time 7.0 day
How it was run: (§1)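 RIP-Tag2 mice aged 9–10 weeks dosed by gavage BID for 7 days; vehicle Labrifil or water. Mice fixed by vascular perfusion, tumors cut into 60–80 µm sections. Proliferating cells stained for phospho-histone H3 and apoptotic cells for activated caspase-3. Sections imaged by fluorescence/confocal microscopy. Body weight checked daily, fluids given if loss exceeded 10%. 3–8 mice per group, SEM, ANOVA with Fisher PLSD.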

[3] = tested on: Pancreatic islet cell carcinoma; test: Antitumor activity against pancreatic islet cell carcinoma in RIP-Tag2 mouse assessed as induction of apoptosis by measuring caspase-3 activation at 75 mg/kg, po bid administered via gavage and measured after 7 days by immunohistochemistry analysis; assay type: functional, organism-based; details: time 7.0 day; how it was run: as §1
[4] = Drug concentration in nu/nu CD-1 mouse plasma xenografted with human GEO cells at 75 mg/kg administered for 14 days and measured 8 hr post last dose; assay type: ADME, organism-based
[5] = tested on: Pancreatic islet cell carcinoma; test: Antivascular activity against pancreatic islet cell carcinoma in RIP-Tag2 mouse assessed as reduction in CD31-positive tumor blood vessels at 75 mg/kg, po bid administered via gavage and measured after 1 to 4 days by immunohistochemical staining based fluorescence microscopic analysis; assay type: functional, organism-based; details: time 1-4 day
[6] = target: Phosphatidylinositol 4,5-bisphosphate 3-kinase catalytic subunit gamma isoform (Homo sapiens, UniProt P48736); test: Inhibition of PI3Kgamma (unknown origin) in presence of ATP by HTRF assay
How it was run: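 PI3K activity by HTRF assay at […] ATP.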

[7] = tested on: Pancreatic islet cell carcinoma; test: (§2) Antitumor activity against pancreatic islet cell carcinoma in RIP-Tag2 mouse assessed as reduction in VEGF production by measuring reduction in fluorescence in entire tumor at 75 mg/kg, po bid administered via gavage and measured after 1 day by immunohistochemical staining based confocal microscopic analysis relative to control; assay type: functional; set-up: scale not given: the % may be the effect or the level left
How it was run: (§3)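 Treatment began in RIP-Tag2 mice at 9–10 weeks: 75 mg/kg gavage BID for 1, 4 or 7 days, or 20 mg/kg ip QD for 7 days; vehicle Labrifil or water. Tissue fixed by vascular perfusion and 60–80 µm sections stained for VEGF with CD31. VEGF fluorescence intensity measured over whole tumor, tumor cells, or tumor vessels. 3–8 mice/group; ANOVA, Fisher PLSD.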

Mus musculus [8] = test: In vivo inhibition of 4E-BP1 phosphorylation in RIP-Tag2 mouse with pancreatic islet cell carcinoma 75 mg/kg, po bid administered via gavage and measured after 7 days by immunohistochemistry; assay type: functional, organism-based; details: time 7.0 day
How it was run: (§4)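 RIP-Tag2 mice aged 9–10 weeks dosed 75 mg/kg BID by gavage for 7 days, vehicle Labrifil or water; perfusion fixation, 60–80 µm tumor sections immunostained for phospho-4E-BP1, phospho-Akt or phospho-S6K with CD31; fluorescence/confocal imaging; 3–8 mice per group.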

OVCAR-3 = test: Inhibition of S6K at […] residues in serum deprived/insulin stimulated human OVCAR-3 cells harboring PTEN and wild type PI3K assessed as inhibition of s6 substrate phosphorylation at […] residue at 0.001 to 10 uM preincubated for 2 hrs followed by insulin stimulation and measured immediately by Western blot analysis; assay type: cell-based; details: dose 0.001-10 µM
[9] = target: RAC-alpha serine/threonine-protein kinase (Homo sapiens) (UniProt P31749); test: Inhibition of AKT phosphorylation at Ser 473 site in serum deprived/insulin stimulated human OVCAR-3 cells harboring PTEN and wild type PI3K preincubated for 2 hrs followed by insulin stimulation and measured immediately by Western blot analysis; assay type: cell-based; details: dose 0.001-10 µM
[10] = target: Serine/threonine-protein kinase mTOR (Homo sapiens, UniProt P42345); test: Inhibition of mTOR (unknown origin) assessed as reduction in 4E-BP1 phosphorylation by cell based assay
[11] = target: Phosphatidylinositol 4,5-bisphosphate 3-kinase catalytic subunit alpha isoform (Homo sapiens, UniProt P42336); test: Inhibition of PI3Kalpha (unknown origin) in presence of ATP by HTRF assay
GEO = test: Antitumor activity against human GEO cells xenografted in nu/nu CD-1 mouse assessed as slower tumor growth at 75 mg/kg administered twice a day for 14 days and measured twice weekly; assay type: functional, organism-based; details: time 14.0 day
[12] = tested on: Pancreatic islet cell carcinoma; test: (§5) Antitumor activity against pancreatic islet cell carcinoma in RIP-Tag2 mouse assessed as reduction in VEGF production by measuring reduction in tumor vessels associated fluorescence intensity at 75 mg/kg, po bid administered via gavage and measured after 1 to 7 days by immunohistochemical staining based confocal microscopic analysis relative to control; assay type: functional; set-up: scale not given: the % may be the effect or the level left; details: time 1-7 day; how it was run: as §3
[13] = tested on: Pancreatic islet cell carcinoma; test: as §2, with “7 days” for “1 day”; assay type: functional; set-up: scale not given: the % may be the effect or the level left; details: time 7 day; how it was run: as §3
[14] = Drug concentration in nu/nu CD-1 mouse plasma xenografted with human GEO cells at 75 mg/kg administered for 14 days and measured 1 hr post last dose; assay type: ADME, organism-based
Ephrin type-A receptor 2 = Ephrin type-A receptor 2 (Homo sapiens, UniProt P29317); test: Inhibition of EphA2 phosphorylation (unknown origin) by cell based assay
[15] = target: Proto-oncogene tyrosine-protein kinase Src (Homo sapiens, UniProt P12931); test: Inhibition of SRC (unknown origin) assessed as reduction in phosphorylated FAK level by cell based assay
[16] = tested on: Pancreatic islet cell carcinoma; test: Additive antitumor activity in pancreatic islet cell carcinoma in RIP-Tag2 mouse assessed as induction of apoptosis by measuring increase in activated caspase-3 level at 100 mg/kg, po bid administered via gavage for 4 days in presence of OSI-930 by immunohistochemistry analysis relative to control; assay type: functional; details: time 4 day
mTORC2 = mTORC2 (Homo sapiens, UniProt P42345); test: Competitive inhibition of mTORC2 immunoprecipitated from human HeLa cells using His-tagged 4E-BP1 as substrate incubated for 30 mins in presence of ATP by chemiluminescence based ELISA
How it was run: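 Native mTORC1 or mTORC2 complex immunoprecipitated from HeLa lysates; kinase reaction run at 1 mM ATP.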

[17] = target: Mitogen-activated protein kinase 10 (Homo sapiens) (UniProt P53779); test: Inhibition of JNK3 (unknown origin)
[18] = tested on: Pancreatic islet cell carcinoma; test: as §5, with “cell” for “vessels”, “after” for “after 1 to”; assay type: functional; set-up: scale not given: the % may be the effect or the level left; details: time 7 day; how it was run: as §3
[19] = tested on: Pancreatic islet cell carcinoma; test: Antivascular activity in pancreatic islet cell carcinoma in RIP-Tag2 mouse assessed as suppression of tumor regrowth by measuring reduction in vessel density at 75 mg/kg, po bid administered via gavage pretreated with OSI-930 for 7 days at 200 mg/kg, po followed by compound administration and measured after 4 days (reference value: 18%); assay type: functional; set-up: scale not given: the % may be the effect or the level left; details: time 4 day
How it was run: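 10-week-old RIP-Tag2 mice given OSI-930 200 mg/kg QD by gavage for 7 days, then 75 mg/kg BID by gavage for 4 days. Mice fixed by vascular perfusion; 60–80 µm tumor sections immunostained for endothelial cells; vessel area density from fluorescence images at threshold 30–50. 3–8 mice per group; ANOVA with Fisher PLSD.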

Mus musculus [20] = test: In vivo inhibition of AKT phosphorylation in RIP-Tag2 mouse with pancreatic islet cell carcinoma 75 mg/kg, po bid administered via gavage and measured after 7 days by immunohistochemistry; assay type: functional, organism-based; details: time 7.0 day; how it was run: as §4

Sequence of Proto-oncogene tyrosine-protein kinase Src (P12931 2-536 limits assumed): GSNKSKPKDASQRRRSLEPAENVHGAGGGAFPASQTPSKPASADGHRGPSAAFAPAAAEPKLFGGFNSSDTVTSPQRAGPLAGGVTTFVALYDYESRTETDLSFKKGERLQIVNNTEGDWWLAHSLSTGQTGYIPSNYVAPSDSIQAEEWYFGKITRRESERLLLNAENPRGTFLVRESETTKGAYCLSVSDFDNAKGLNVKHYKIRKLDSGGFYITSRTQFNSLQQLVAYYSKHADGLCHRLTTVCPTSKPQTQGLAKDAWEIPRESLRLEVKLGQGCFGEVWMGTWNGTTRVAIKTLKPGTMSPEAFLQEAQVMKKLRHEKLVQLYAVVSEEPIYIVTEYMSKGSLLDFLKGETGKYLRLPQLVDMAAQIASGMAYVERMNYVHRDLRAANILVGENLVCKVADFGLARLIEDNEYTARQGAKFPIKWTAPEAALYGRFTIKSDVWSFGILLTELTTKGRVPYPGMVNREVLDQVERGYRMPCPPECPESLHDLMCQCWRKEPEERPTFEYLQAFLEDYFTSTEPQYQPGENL
Sequence of Phosphatidylinositol 4,5-bisphosphate 3-kinase catalytic subunit gamma isoform (P48736 whole entry, canonical isoform): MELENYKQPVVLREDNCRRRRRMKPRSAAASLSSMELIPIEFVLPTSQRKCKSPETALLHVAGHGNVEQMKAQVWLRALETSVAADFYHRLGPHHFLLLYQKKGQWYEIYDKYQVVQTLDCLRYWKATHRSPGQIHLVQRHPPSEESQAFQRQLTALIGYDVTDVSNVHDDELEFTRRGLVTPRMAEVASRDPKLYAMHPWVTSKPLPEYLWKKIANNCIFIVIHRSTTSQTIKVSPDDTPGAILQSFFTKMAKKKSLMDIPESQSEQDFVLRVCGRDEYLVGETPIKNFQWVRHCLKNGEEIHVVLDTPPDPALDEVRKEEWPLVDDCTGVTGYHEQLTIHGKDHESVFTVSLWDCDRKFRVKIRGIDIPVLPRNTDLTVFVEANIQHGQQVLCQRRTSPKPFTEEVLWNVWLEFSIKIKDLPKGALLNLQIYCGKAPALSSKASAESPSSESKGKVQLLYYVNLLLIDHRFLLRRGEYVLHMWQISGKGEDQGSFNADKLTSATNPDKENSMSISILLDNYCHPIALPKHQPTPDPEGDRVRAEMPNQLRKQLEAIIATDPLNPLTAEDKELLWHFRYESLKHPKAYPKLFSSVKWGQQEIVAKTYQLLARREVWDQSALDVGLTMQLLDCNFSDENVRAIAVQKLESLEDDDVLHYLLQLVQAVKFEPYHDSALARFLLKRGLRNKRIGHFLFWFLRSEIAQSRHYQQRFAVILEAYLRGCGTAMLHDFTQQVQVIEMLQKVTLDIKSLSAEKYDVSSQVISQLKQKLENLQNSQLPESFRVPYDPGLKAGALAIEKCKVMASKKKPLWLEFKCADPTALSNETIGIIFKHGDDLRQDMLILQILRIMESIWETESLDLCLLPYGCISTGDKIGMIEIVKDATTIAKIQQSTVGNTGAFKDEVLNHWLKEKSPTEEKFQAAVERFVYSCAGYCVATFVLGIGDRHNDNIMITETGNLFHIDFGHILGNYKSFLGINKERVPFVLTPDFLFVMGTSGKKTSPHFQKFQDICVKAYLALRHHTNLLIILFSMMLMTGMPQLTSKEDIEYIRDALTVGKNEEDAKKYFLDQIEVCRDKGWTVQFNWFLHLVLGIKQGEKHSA
Sequence of Mitogen-activated protein kinase 10 (Homo sapiens) (P53779 whole entry): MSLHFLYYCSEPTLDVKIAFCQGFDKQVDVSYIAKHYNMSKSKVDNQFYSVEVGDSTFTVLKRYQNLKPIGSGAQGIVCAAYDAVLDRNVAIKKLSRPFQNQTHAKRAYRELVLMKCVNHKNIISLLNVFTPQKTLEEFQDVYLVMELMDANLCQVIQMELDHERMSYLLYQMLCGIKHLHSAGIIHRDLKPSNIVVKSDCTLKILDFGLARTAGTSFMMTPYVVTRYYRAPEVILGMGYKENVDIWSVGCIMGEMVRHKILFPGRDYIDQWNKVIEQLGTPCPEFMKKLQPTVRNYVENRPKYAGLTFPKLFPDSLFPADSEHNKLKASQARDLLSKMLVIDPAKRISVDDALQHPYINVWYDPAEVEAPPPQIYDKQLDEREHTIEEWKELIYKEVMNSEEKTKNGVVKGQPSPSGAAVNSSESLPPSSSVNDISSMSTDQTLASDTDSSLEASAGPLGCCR
Sequence of Phosphatidylinositol 4,5-bisphosphate 3-kinase catalytic subunit alpha isoform (P42336 whole entry, canonical isoform): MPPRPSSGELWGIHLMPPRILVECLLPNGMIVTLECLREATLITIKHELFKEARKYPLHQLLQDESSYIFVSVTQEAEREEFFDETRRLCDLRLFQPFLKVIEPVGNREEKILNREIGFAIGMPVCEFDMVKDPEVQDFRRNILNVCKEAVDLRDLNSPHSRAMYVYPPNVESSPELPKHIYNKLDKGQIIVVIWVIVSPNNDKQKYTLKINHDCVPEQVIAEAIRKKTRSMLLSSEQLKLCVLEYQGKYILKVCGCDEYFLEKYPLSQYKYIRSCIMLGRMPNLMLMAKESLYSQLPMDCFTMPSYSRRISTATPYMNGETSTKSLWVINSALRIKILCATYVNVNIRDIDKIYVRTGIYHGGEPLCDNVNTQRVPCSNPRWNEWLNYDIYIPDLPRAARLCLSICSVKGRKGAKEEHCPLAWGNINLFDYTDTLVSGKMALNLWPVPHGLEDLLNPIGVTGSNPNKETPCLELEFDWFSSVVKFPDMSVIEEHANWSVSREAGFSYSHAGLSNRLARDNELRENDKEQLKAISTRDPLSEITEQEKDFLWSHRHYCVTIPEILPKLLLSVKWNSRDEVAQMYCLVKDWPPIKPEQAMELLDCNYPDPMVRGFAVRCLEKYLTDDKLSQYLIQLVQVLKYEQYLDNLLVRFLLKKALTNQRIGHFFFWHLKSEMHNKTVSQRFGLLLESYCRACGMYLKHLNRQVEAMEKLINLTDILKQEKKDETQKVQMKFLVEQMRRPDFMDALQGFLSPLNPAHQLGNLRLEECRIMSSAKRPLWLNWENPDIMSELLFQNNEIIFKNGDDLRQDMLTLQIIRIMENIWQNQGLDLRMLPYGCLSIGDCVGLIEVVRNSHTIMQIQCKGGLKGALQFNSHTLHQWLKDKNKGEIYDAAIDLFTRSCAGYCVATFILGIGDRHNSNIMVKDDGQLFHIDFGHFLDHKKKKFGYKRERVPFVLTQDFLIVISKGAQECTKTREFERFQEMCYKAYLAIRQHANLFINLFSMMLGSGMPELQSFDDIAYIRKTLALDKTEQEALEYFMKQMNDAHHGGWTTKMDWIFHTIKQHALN
Sequence of Ephrin type-A receptor 2 (P29317 whole entry): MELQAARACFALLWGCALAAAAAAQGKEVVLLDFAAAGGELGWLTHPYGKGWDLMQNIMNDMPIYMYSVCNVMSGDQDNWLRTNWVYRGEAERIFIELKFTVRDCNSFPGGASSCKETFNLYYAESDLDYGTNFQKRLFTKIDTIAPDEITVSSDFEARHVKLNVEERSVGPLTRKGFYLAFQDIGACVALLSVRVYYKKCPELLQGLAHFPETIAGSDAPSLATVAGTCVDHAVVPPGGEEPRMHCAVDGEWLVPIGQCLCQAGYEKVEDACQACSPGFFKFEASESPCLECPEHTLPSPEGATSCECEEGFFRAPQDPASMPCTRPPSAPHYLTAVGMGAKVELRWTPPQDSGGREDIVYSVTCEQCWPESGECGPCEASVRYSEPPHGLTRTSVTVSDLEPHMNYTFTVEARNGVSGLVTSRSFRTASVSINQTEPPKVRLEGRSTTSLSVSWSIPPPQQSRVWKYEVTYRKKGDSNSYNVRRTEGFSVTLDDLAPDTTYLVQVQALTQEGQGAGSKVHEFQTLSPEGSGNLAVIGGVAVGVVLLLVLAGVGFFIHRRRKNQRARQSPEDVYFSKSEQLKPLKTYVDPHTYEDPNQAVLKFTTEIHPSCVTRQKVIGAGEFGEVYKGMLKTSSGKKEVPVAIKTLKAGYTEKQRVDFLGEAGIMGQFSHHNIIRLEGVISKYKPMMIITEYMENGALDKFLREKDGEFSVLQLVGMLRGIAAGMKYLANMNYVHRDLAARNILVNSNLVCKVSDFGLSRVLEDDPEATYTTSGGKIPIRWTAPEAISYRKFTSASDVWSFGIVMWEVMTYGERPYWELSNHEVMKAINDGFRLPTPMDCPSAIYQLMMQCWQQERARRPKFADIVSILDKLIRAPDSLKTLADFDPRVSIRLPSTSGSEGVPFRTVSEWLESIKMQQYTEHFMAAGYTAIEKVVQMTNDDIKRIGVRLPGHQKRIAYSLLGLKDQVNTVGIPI
Sequence of RAC-alpha serine/threonine-protein kinase (Homo sapiens) (P31749 whole entry): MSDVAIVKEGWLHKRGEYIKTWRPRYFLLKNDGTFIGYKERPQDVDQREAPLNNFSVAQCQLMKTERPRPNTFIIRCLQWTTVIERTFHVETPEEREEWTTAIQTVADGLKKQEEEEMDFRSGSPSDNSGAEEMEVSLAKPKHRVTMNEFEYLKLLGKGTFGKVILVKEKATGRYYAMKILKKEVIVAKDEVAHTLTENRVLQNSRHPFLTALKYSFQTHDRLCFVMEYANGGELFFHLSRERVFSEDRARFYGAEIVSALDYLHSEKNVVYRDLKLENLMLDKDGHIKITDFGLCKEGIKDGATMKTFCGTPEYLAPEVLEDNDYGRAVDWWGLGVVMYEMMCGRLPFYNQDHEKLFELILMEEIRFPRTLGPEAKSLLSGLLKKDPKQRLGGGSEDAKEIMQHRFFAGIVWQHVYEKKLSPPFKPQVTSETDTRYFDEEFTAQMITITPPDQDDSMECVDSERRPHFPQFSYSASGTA

concentration at 344 h [4]: 13.2 µM
pIC50 [6]: 6.34
inhibition [9]: Dose-Dependent Effect
pIC50 [10]: 5.96
pIC50 [11]: 6.72
concentration at 337 h [14]: 25.6 µM
pIC50 (Ephrin type-A receptor 2): < 4.40
pIC50 [15]: < 4.40
pIC50 (mTORC2): 8.15
inhibition [17]: Active
SMILES: Nc1nccn2c1c(-c1cc3cccc(Cl)c3[nH]1)nc2[C@H]1CC[C@H](C(=O)O)CC1
Activity [1]: 72%
Activity [2]: Active
Activity [3]: Active
Activity [5]: inactive
Activity [7]: 12%
inhibition (Mus musculus [8]): Active
inhibition (OVCAR-3): Active
Activity (GEO): Active
Activity [12]: 48%
Activity [13]: 45%
Activity [16]: 700%
Activity [18]: 65%
Activity [19]: 40%
inhibition (Mus musculus [20]): Active
